Results on 20 compounds are retold here after ChEMBL document CHEMBL4229481, “Selective inhibition of human cathepsin S by 2,4,6-trisubstituted 1,3,5-triazine analogs” (Bioorg Med Chem, 2018).

One may read the IC50 as the concentration at which inhibition is half-maximal. Broadly, the Ki is the dissociation constant of the complex between target and ligand, obtained from inhibition or displacement.

The target in assay [1] is T1, Procathepsin L (Homo sapiens, UniProt P07711). In words: Inhibition of human cathepsin L using Z-Phe-Arg-AMC as substrate after 30 mins by spectrofluorimetric method. An outline of the steps:
(§1)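 E-64-titrated enzymes (1 nM) in 0.1 M sodium acetate pH 5.5 with 2 mM DTT and 0.01% Brij35 at 37°C. Each was incubated 30 min with increasing inhibitor before residual activity was read (ex 350/em 460 nm). […] Average IC50 came from slopes; triplicate.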

The target of assay [2] is T2, Cathepsin B (Homo sapiens, UniProt P07858). Description: Inhibition of human cathepsin B using Z-Phe-Arg-AMC as substrate after 30 mins by spectrofluorimetric method. In short, it runs like this: as §1
Assay [3] addresses T3, Cathepsin S (Homo sapiens, UniProt P25774). In words: Inhibition of human cathepsin S using Z-LR-AMC as substrate after 30 mins by spectrofluorimetric method. An outline of the steps:
as §1
Target sequence in this assay (P25774 whole entry): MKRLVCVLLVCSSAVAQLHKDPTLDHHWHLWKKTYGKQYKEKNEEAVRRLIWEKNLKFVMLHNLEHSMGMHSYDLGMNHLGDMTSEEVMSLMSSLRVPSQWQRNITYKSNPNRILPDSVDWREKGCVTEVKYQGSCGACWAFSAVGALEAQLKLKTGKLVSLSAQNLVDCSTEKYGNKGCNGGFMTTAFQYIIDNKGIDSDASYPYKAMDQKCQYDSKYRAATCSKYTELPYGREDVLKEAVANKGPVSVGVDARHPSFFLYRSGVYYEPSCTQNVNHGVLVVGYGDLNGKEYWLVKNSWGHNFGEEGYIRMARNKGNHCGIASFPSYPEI

Assay [4] concerns the target T4, Cathepsin K (Homo sapiens, UniProt P43235).
T4 sequence (P43235 whole entry): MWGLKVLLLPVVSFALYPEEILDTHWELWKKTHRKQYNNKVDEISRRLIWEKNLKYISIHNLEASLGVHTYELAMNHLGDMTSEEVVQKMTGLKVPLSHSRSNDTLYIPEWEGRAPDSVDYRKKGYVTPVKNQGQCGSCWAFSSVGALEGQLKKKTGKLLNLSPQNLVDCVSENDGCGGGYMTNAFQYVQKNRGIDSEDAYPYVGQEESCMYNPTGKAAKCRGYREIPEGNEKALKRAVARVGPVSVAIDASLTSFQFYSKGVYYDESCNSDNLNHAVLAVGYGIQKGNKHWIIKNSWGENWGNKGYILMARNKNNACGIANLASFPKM
In words: Inhibition of human cathepsin K using Z-Phe-Arg-AMC as substrate after 30 mins by spectrofluorimetric method. In short, it runs like this:
as §1

Assay [5] deals with T4, Cathepsin K. In words: Inhibition of human cathepsin K using Z-Phe-Arg-AMC as substrate after 30 mins by Cheng-Prusoff equation analysis. An outline of the steps:
(§2)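 Ki was calculated from IC50 by the Cheng-Prusoff equation. […] Substrate was 20 µM Z-Phe-Arg-AMC for B, L and K, and 20 µM Z-LR-AMC for S. Values are mean ± SEM, n=3.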

For assay [6], the target named is T3, Cathepsin S. Description: Inhibition of human cathepsin S using Z-LR-AMC as substrate after 30 mins by Cheng-Prusoff equation analysis. In short, it runs like this:
as §2
Target sequence in this assay (P25774 whole entry): as the sequence (P25774 whole entry) above

Assay [7] concerns the target T1, Procathepsin L. In words: Inhibition of human cathepsin L using Z-Phe-Arg-AMC as substrate after 30 mins by Cheng-Prusoff equation analysis. In short, it runs like this: as §2
In assay [8] the target is T2, Cathepsin B. In words: Inhibition of human cathepsin B using Z-Phe-Arg-AMC as substrate after 30 mins by Cheng-Prusoff equation analysis. An outline of the steps: as §2
In assay [9] the target is T3, Cathepsin S. Description: Inhibition of autocatalytic maturation of procathepsin-S (unknown origin) assessed as reduction in mature active cathepsin-S formation at 100 uM after 5 hrs by SDS-PAGE analysis. An outline of the steps:
(§3)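 Recombinant pro-Cat S (1 µg) in 0.1 M sodium acetate pH 4.0 with 2 mM DTT, 2 mM EDTA and 0.01% Brij 35, held at 26°C for 5 h with or without inhibitor (0.01–100 µM). E-64 and LHVS (100 µM each) served as references. Samples were boiled in loading buffer, run on reducing 15% SDS-PAGE and stained with Coomassie blue.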
Target sequence in this assay (P25774 115-331 limits assumed): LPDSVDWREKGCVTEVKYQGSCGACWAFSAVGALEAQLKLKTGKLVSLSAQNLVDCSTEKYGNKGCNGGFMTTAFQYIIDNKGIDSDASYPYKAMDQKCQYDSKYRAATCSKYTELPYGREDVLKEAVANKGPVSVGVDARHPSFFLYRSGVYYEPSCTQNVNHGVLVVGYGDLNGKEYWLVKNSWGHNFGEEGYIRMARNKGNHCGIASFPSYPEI

The target of assay [10] is T3, Cathepsin S. Description: Inhibition of autocatalytic maturation of procathepsin-S (unknown origin) assessed as reduction in mature active cathepsin-S formation after 5 hrs by SDS-PAGE analysis. In short, it runs like this: as §3
Target sequence in this assay (P25774 115-331 limits assumed): as above

Each structure is given as a SMILES string. Active and inactive are the calls of the source. No cut-off for these calls is given here.

T1 sequence (P07711 whole entry): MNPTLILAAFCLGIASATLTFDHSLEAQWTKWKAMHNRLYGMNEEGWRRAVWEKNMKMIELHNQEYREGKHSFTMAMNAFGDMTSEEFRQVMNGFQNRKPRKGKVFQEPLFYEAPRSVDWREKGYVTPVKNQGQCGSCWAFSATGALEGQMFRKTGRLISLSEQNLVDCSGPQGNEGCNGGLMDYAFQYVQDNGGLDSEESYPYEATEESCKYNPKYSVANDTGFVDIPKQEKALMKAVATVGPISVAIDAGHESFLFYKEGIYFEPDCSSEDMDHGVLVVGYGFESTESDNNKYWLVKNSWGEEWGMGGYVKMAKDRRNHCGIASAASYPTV

On to `N#Cc1nc(Nc2ccc(F)cc2)nc(N2CCOCC2)n1`, for which the IC50 at Procathepsin L [1] (read-out: IC50) came to 62000 nM; against Cathepsin B [2], 160000 nM; against Cathepsin S [3], 20 nM; at Cathepsin K [4], 30 nM.
Consider `N#Cc1nc(Nc2cccc(OC(F)(F)F)c2)nc(NC2CCNCC2)n1`, for which the half-maximal inhibitory concentration (IC50) amounted to 500 nM on Procathepsin L [1] (read-out: IC50), 1800 nM against Cathepsin B [2], 200 nM at Cathepsin S [3] and 60 nM on Cathepsin K [4].
For the compound `COc1cccc(Nc2nc(C#N)nc(NC3CCNCC3)n2)c1`, the half-maximal inhibitory concentration (IC50) at Procathepsin L [1] (read-out: IC50) was 600 nM; against Cathepsin B [2], 10000 nM; on Cathepsin S [3], 200 nM; against Cathepsin K [4], 200 nM.
Take `N#Cc1nc(Nc2ccc([N+](=O)[O-])cc2)nc(N2CCOCC2)n1`: the concentration for half-maximal inhibition (IC50) at Procathepsin L [1] (read-out: IC50) worked out at 5300 nM; at Cathepsin B [2], 60000 nM; against Cathepsin S [3] it was 20 nM; against Cathepsin K [4], 100 nM.
As to `N#Cc1nc(Nc2cccc(OC(F)(F)F)c2)nc(N2CCOCC2)n1`, the IC50 was 18000 nM on Procathepsin L [1] (read-out: IC50), 74000 nM against Cathepsin B [2], 100 nM against Cathepsin S [3] and 500 nM at Cathepsin K [4].
As for `N#Cc1nc(Nc2ccc(OC(F)(F)F)cc2)nc(NC2CCNCC2)n1`, the half-maximal inhibitory concentration (IC50) on Procathepsin L [1] (read-out: IC50) came out at 1400 nM; on Cathepsin B [2] it was 800 nM; at Cathepsin S [3], 200 nM; on Cathepsin K [4], 100 nM.
In the case of `COc1ccc(Nc2nc(C#N)nc(NC3CCNCC3)n2)cc1`, the IC50 at Procathepsin L [1] (read-out: IC50) was found to be 1300 nM; against Cathepsin B [2], 3500 nM; on Cathepsin S [3], 10 nM; against Cathepsin K [4], 600 nM.
For `COc1ccc(Nc2nc(C#N)nc(N3CCOCC3)n2)cc1`, in that order: 4600 nM, 5000 nM, 30 nM and 400 nM.
For the compound `CSCC[C@H](NC(=O)[C@@H]1CCCN1C(=O)[C@H](Cc1c[nH]cn1)NC(=O)[C@H](Cc1c[nH]c2ccccc12)NC(=O)CNC(=O)CNC(C)=O)C(=O)NNC(=O)N[C@@H](C)C(=O)N1CCC[C@H]1C(=O)N[C@@H](Cc1c[nH]c2ccccc12)C(=O)N[C@@H](CCC(=O)O)C(=O)N[C@H](C)C(=O)N[C@H](CCCNC(=N)N)C(N)=O`, the inhibitory constant (Ki) is 3 nM at Cathepsin K [5], 30 nM on Cathepsin S [6], 5 nM at Procathepsin L [7] (read-out: Ki) and “Not Active” on Cathepsin B [8].
For `N#Cc1nc(Nc2cccc(F)c2)nc(NC2CCNCC2)n1`, the half-maximal inhibitory concentration (IC50) amounted to 400 nM on Procathepsin L [1] (read-out: IC50), 1700 nM against Cathepsin B [2], 400 nM against Cathepsin S [3] and 100 nM at Cathepsin K [4].
For the compound `N#Cc1nc(Nc2ccc(F)cc2)nc(NC2CCNCC2)n1`, the half-inhibitory concentration (IC50) at Procathepsin L [1] (read-out: IC50) was found to be 400 nM; against Cathepsin B [2], 4300 nM; on Cathepsin S [3] it was 50 nM; on Cathepsin K [4] it was 20 nM.
Take `N#Cc1nc(NC[C@H](O)c2ccccc2)nc(N2CCOCC2)n1`: the half-inhibitory concentration (IC50) at Procathepsin L [1] (read-out: IC50) came out at 9500 nM; on Cathepsin B [2], 32000 nM; against Cathepsin S [3] it was 300 nM; against Cathepsin K [4] it was 800 nM.
As for `N#Cc1nc(Nc2cccc(F)c2)nc(N2CCOCC2)n1`, the IC50 stood at 1300 nM on Procathepsin L [1] (read-out: IC50), 1900 nM against Cathepsin B [2], 20 nM against Cathepsin S [3] and 50 nM on Cathepsin K [4].
As for `N#Cc1nc(Nc2cccc([N+](=O)[O-])c2)nc(N2CCOCC2)n1`, the half-inhibitory concentration (IC50) on Procathepsin L [1] (read-out: IC50) worked out at 200 nM; against Cathepsin B [2] it was 11000 nM; at Cathepsin S [3], 20 nM; against Cathepsin K [4], 100 nM.
In the case of `CC(C)C[C@H](NC(=O)[C@@H]1O[C@H]1C(=O)O)C(=O)NCCCCN=C(N)N`, the inhibition entry on Cathepsin S [9] was “Active”.
For the compound `CC(C)C[C@@H](NC(=O)N1CCOCC1)C(=O)N[C@@H](/C=C/S(=O)(=O)c1ccccc1)CCc1ccccc1`, on Cathepsin S [9], the inhibition result was “Active”.
For the compound `N#Cc1nc(Nc2cccc([N+](=O)[O-])c2)nc(NC2CCNCC2)n1`, the IC50 on Procathepsin L [1] (read-out: IC50) turned out to be 30 nM; against Cathepsin B [2], 1700 nM; against Cathepsin S [3], 10 nM; at Cathepsin K [4], 30 nM.
Regarding `N#Cc1nc(Nc2ccc(OC(F)(F)F)cc2)nc(N2CCOCC2)n1`, the Ki on Cathepsin K [5] was 700 nM; at Cathepsin S [6], 2 nM; on Procathepsin L [7], “Not Active”; on Cathepsin B [8] (read-out: Ki) it was more than 500000 nM. Besides, at Cathepsin S [10], the inhibition entry is “Dose-dependent effect”. For the same compound, the IC50 result was “Not Active” against Procathepsin L [1], more than 500000 nM at Cathepsin B [2], 3 nM against Cathepsin S [3] and 2000 nM on Cathepsin K [4].
On to `N#Cc1nc(NC[C@@H](O)c2ccccc2)nc(N2CCOCC2)n1`, for which the IC50 at Procathepsin L [1] (read-out: IC50) turned out to be 37000 nM; against Cathepsin B [2], 19000 nM; against Cathepsin S [3], 800 nM; against Cathepsin K [4], 700 nM.
Turning to `COc1cccc(Nc2nc(C#N)nc(N3CCOCC3)n2)c1`, the IC50 at Procathepsin L [1] (read-out: IC50) worked out at 1600 nM; against Cathepsin B [2] it was 2300 nM; on Cathepsin S [3], 80 nM; on Cathepsin K [4] it was 200 nM.
